SKN-1 block: C. elegans SKN-1 inhibition | C. elegans VP596 Pgst-4::GFP/RFP ratio, acrylamide-induced, 24 h | inhibition, % at 21.8 µM | AID 624304 | 0.49% of 360,000 active;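 active = interference check ratio from 0.5 to 1.5 plus GFP to RFP signal ratio inhibition reaching or exceeding a fixed threshold, cut at about 30% in these data, passing the limit was not always enough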
MT1-MMP act inh: inhibitors of human MT1-MMP activation. 0.061% of 360,000 active. AID 651647. P50281. HT1080 RFP-PRO-GFP cells, GFP/RFP ratio fluorescence, overnight; percent of plate control window, DMSO zero. GFP/RFP ratio change, % at 20 µM;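 active = GFP/RFP ratio change of at least 30% with cell ATP level not reduced by more than half and red fluorescence within 50% of control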
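Compound: 20 µM single dose, 1% DMSO / System: HT1080 RFP-PRO-GFP cells / Controls: DMSO and RFP-L50D-GFP cell wells / Read-out basis: GFP/RFP fluorescence ratio / Schedule: overnight compound exposure at 37 °C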
CendR NRP1 mod: modulators of CendR peptide binding to human neuropilin-1. inhibition, % at 25 µM. FAM-RPARPAR peptide binding to NRP-1, fluorescence polarization. O14786. 0.85% of 360,000 active;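 active = inhibition or corrected inhibition above about 18%, plus a signal ratio from 0.5 to 1.5, limit read from the data, passing the limit was not always enough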
Target sequence (O14786 whole entry, looked up): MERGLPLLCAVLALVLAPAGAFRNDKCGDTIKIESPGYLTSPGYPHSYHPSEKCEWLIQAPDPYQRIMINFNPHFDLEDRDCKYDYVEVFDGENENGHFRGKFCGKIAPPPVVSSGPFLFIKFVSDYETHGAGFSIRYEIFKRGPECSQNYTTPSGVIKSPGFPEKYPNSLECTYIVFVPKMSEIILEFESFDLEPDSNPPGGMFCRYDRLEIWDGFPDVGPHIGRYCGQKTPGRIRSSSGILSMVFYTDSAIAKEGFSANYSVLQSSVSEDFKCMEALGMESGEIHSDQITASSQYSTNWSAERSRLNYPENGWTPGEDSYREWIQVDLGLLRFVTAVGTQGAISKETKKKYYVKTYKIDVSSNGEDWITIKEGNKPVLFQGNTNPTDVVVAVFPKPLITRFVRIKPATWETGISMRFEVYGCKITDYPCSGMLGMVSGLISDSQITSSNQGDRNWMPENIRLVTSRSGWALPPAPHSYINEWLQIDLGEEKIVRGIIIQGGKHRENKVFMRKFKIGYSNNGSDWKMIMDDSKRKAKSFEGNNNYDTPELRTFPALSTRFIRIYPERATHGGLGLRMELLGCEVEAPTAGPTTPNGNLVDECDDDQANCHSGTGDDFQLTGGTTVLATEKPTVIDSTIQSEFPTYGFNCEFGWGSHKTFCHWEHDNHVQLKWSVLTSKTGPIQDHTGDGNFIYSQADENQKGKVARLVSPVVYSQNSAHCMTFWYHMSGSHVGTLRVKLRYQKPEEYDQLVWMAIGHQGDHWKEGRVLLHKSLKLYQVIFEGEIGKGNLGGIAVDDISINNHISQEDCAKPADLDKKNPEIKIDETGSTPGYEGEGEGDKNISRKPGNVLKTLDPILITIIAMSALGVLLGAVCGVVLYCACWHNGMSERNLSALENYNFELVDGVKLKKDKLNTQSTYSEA
hiPSC survival: hiPSC single-cell survival enhancement | AID 602274 | ATPlite luminescence; 100% = ROCK inhibitor wells, 0% = DMSO | survival enhancement, % at 20 µM | 0.044% of 360,000 active; in the data active = survival enhancement above about 18%;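 also: cells exposed to compounds for 16 hours before the ATP read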
Of the large screens only hits and unclear results are named; the others gave an inactive call; ! = not active in a repeat. Most compounds without a hit are left out; they make up all but 1.4% or so of the library.

C[C@@H]1CN([C@@H](C)CO)C(=O)CCCn2nncc2CO[C@@H]1CN(C)C(=O)Oc1ccccc1	none
CN1CC[C@@]2(C)c3cc(O)ccc3N(C)C2O1 (some centres undefined)	none
CC[C@@H](CO)NC(=O)[C@@H]1C=C2c3cccc4c3c(cn4C)C[C@H]2N(C)C1	CendR NRP1 mod 41
COC(=O)C1=C(c2ccc(S(C)(=O)=O)cc2)C[C@@H]2CC[C@H]1N2C	CendR NRP1 mod 35
c1ccc2c(NC3=NCCS3)cccc2c1	CendR NRP1 mod 26
CCC(CO)NC(=O)C1C=C2c3cccc4[nH]cc(c34)CC2N(C)C1 (centres undefined)	CendR NRP1 mod 49
CCc1cc(=O)[nH]c(SCCCF)n1	none
c1ccc(Nc2ccc(Nc3ccccc3)cc2)cc1	CendR NRP1 mod 29
COc1ccc2c(c1)NP(=S)(c1ccccc1)N2C (centres undefined)	SKN-1 block 54
COC(=O)C1=C(c2cccc(C#N)c2)C[C@@H]2CC[C@H]1N2C(=O)NCCCOC(C)C	none
Cc1c(N=Cc2c(O)n(C)c(=O)[nH]c2=O)c(=O)n(-c2ccccc2)n1C	none
O=[N+]([O-])c1ccc(Nc2ccccc2)cc1	SKN-1 block 51
CCCCOC(=O)C1=C(N)OC2=C(C(=O)CC(C)(C)C2)[C@]12C(=O)N(C)c1ccccc12	none
CCn1c(O)c(C=Nc2ccc(S(N)(=O)=O)cc2)c(=O)[nH]c1=S	SKN-1 block 38
CCOC(=O)c1ccccc1NC(=O)c1c(O)[nH]c(=S)[nH]c1=O	none
COC(=O)C1=C(c2ccccc2OCc2ccccc2)C[C@@H]2CC[C@H]1N2C(=O)NCc1ccc(F)cc1	CendR NRP1 mod 22
CCC(c1nnnn1C(C)(C)C)N1CCC2(CC1)C(=O)NCN2c1ccccc1 (centres undefined)	CendR NRP1 mod 30
O=C(c1c[nH]c2ccc(S(=O)(=O)N3CCOCC3)cc2c1=O)N1CCC2(CC1)OCCO2	CendR NRP1 mod 28
Cc1ccc(OCCn2cccc2/C=C2/C(=O)NC(=O)N(Cc3ccco3)C2=O)cc1	none
Cc1ccc(C(=O)C2CN3CCC2CC3)cc1 (centres undefined)	CendR NRP1 mod 26
CN1C(=O)/C(=C/c2ccc(Cl)s2)C(=O)NC1=S	none
CC[C@@H](CO)NC(=O)[C@@H]1C=C2c3cccc4[nH]cc(c34)C[C@H]2N(C)C1	none
C=CCN1C(=O)C2(C(C(=O)OCC)=C(N)Oc3ccccc32)c2c1c1ccccc1oc2=O (centres undefined)	CendR NRP1 mod 44 (no result: MT1-MMP act inh)
CCc1ccc(N2C(=O)NC(=O)/C(=C\c3cccn3CCOc3ccc(C(C)C)cc3)C2=O)cc1	CendR NRP1 mod 36
C=C1C(=O)OC2CC(C)C3C=CC(=O)C3(C)C(O)C12 (centres undefined)	hiPSC survival 50
c1ccc(Cn2ccnc2)cc1	none
CN(C)/C=C1/C(=O)NC(=O)N(CCNc2ncc(C(F)(F)F)cc2Cl)C1=O	none
CCOC(=O)C1=C(N)Oc2c(c(=O)oc3ccccc23)C12C(=O)N(C)c1ccccc12 (centres undefined)	none
CCn1c(O)c(C=NCCc2c[nH]c3ccccc23)c(=O)[nH]c1=O	none
N#CC(C#N)=C(C#N)c1ccc(Nc2ccccc2)cc1	none
Cc1ccc(-[n+]2c(Cc3nn(-c4ccccc4)c(C)[n+]3-c3ccc(C)cc3)nn(-c3ccccc3)c2C)cc1	CendR NRP1 mod 27
O=c1[nH]c(O)c(/C=C2/C=CC(c3cc(Cl)ccc3Cl)=N2)c(=O)[nH]1	none
CN1CC[C@@]2(C)c3cc(O)ccc3N(C)[C@@H]12	CendR NRP1 mod 28!
O=C1C2CCN(CC2)C1Cc1ccc(OCCOc2ccccc2)cc1 (centres undefined)	CendR NRP1 mod 28
Oc1ccc(CC2(N3CCCC3)CCCCC2)cc1	none
Clc1cccc(Cl)c1NC1=NCCS1	none
CSCCC(c1nnnn1C1CCCCC1)N1CCC2(CC1)C(=O)NCN2c1ccccc1 (centres undefined)	CendR NRP1 mod 24
COC(=O)C1=C(c2cccc(OC)c2OC)C[C@@H]2CC[C@H]1N2C(=O)NCc1ccc(F)cc1	CendR NRP1 mod 27
CN1C(=O)C(=Cc2cn(CC(=O)N3CCCCC3)c3ccccc23)C(=O)N(C)C1=O	SKN-1 block 41
CCC(C)n1c(C)cc(C(N)=O)c1C (centres undefined)	none
CCN1C(=O)/C(=C/c2ccc3c(c2)CCN3CCCCl)C(=O)NC1=S	none
Cc1ccsc1/C=C1\C(=O)NC(=S)N(C)C1=O	SKN-1 block 40
CN1C(=O)/C(=C\c2ccc(N3CCCCC3)o2)C(=O)NC1=S	SKN-1 block 33
COc1cc(OC)c(OC)cc1CN1CCN(C(=O)Cc2ccccc2)CC1	none
CC(C)c1cccc(C(C)C)c1OCCn1ccnc1	SKN-1 block 34
CC(C)C[C@H]1C(=O)N2CCC[C@H]2[C@]2(O)O[C@](NC(=O)[C@@H]3C=C4c5cccc6[nH]cc(c56)C[C@H]4N(C)C3)(C(C)C)C(=O)N12	none
CN1C(=O)C(=Cc2cn(CC(=O)N3CCCC3)c3ccccc23)C(=O)N(C)C1=O	none
Cc1c(P(=S)(c2ccccc2)c2ccccc2)[n+]2ccccc2n1C	CendR NRP1 mod 34!
Clc1ccccc1CNC1CN2CCC1CC2 (centres undefined)	CendR NRP1 mod 26
COc1cc(C)c(CN2CCN(c3ccccc3)CC2)cc1C	CendR NRP1 mod 36
CSCCC(c1nnnn1C1CCCC1)N1CCC2(CC1)C(=O)NCN2c1ccccc1 (centres undefined)	none
COc1ccc(-[n+]2c(-c3ccccc3)cc(-c3ccc(C)cc3)cc2-c2ccccc2)cc1	none
CN(C)C(=O)Oc1ccc(Br)cc1C(=O)Nc1ccc(F)c(Cl)c1	none
O=C1NC(=S)N(C2CC2)C(=O)/C1=C/c1ccc2c(c1)CCN2CCCCl	SKN-1 block 41
O=C1NC(=O)C(C2CCOC2=O)N1 (centres undefined)	none
CCCC[N+]12CCC(CC1)C(Cc1ccccc1)C2 (centres undefined)	none
O=[N+]([O-])c1ccc(Cl)cc1	none
CC(C)(C)n1c(O)c(C=Nc2ccc3c(c2)CCC3)c(=O)[nH]c1=O	SKN-1 block 27
CCn1c(O)c(C(c2ccccn2)c2c(O)n(CC)c(=S)[nH]c2=O)c(=O)[nH]c1=S	none
CNc1cc(Cl)c2nonc2c1[N+](=O)[O-]	hiPSC survival 48
CCn1cc(C(=O)N2CCC3(CC2)OCCO3)c(=O)c2cc(S(=O)(=O)N3CCCC3)ccc21	none
CC1=CC2OC3CC4OC(=O)C=CC=CC(C(C)O)OCC(O)C5(C)OC5C(=O)OCC2(CC1O)C4(C)C31CO1 (centres undefined)	SKN-1 block 40
Cc1cc([N+](=O)[O-])c(Cl)cc1NC(=O)C(C)C	none
CCOC(=O)C1SC2(C(F)F)CC1(O)c1c(c(OC)c3occc3c1OC)O2 (centres undefined)	none
Cc1c(NP(=O)(C(C)(C)C)C(C)(C)C)c(=O)n(-c2ccccc2)n1C	CendR NRP1 mod 21
